Converted amounts (≈) assume the structure as drawn.
Tests used:
Bacteria = test: Geometric mean of antibacterial activity (Gram +ve bacteria) of the compound; format: functional
In short: (§1)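 Geometric means calculated from agar-dilution MICs (µg/mL), taken separately across the five Gram-positive and the eight Gram-negative panel strains.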

[1] = Geometric mean of antibacterial activity (Gram -ve bacteria) of the compound; format: functional; in short: as §1
Proteus vulgaris = test: Antibacterial activity tested against Proteus vulgaris CNUR 5; format: functional
In short: (§2)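 MICs (µg/mL) determined by conventional agar dilution against a panel of eight Gram-negative and five Gram-positive reference strains.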

Providencia stuartii = test: Antibacterial activity tested against Providencia stuartii CNUR 5; format: functional; in short: as §2
Pseudomonas aeruginosa = test: Antibacterial activity tested against P. ae (Pseudomonas aeruginosa) ATCC 9027; format: functional; in short: as §2
Mus musculus [2] = test: Efficacy against Septicemia caused by Staphylococcus aureus in mice by Oral administration; format: functional
In short: (§3)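 S. aureus Smith ATCC19636, overnight brain-heart infusion culture diluted in 5% mucin, given i.p. (0.5 mL) to male and female CD-1 mice (18-22 g). Single s.c. or oral dose within 10 min of infection, drug in DMSO/0.5% methocel or as suspension. 3-5 dose groups of six mice; ED50 with 95% limits by Spearman-Kärber from day-7 survival.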

Staphylococcus aureus [3] = test: Antibacterial activity against Staphylococcus aureus ATCC 6538; format: functional; in short: as §2
Staphylococcus aureus [4] = test: Antibacterial activity against Staphylococcus aureus MPR 5; format: functional; in short: as §2
Mus musculus [5] = test: Efficacy against Septicemia caused by Staphylococcus aureus in mice by subcutaneous administration; format: functional; conditions: sc; in short: as §3
Enterococcus faecalis [6] = test: Antibacterial activity tested against Streptococcus faecalis LEP Br; format: functional; in short: as §2
[7] = test system: Staphylococcus epidermidis; test: Antibacterial activity tested against Staphylococcus epidermidis CPHL A2; format: functional; in short: as §2
[8] = test system: Staphylococcus epidermidis; test: Antibacterial activity tested against Staphylococcus epidermidis HCF Berset C; format: functional; in short: as §2
Enterococcus faecium [9] = test: microbe, parasite or virus in culture
Enterococcus faecalis [10] = test: microbe, parasite or virus in culture
Staphylococcus aureus [11] = test: microbe, parasite or virus in culture
Staphylococcus aureus [12] = test: microbe, parasite or virus in culture; remark: listed apart in the source
Enterococcus faecium [13] = test: Antibacterial activity tested against Enterococcus faecium; Range is 0.25-4 ug/mL; format: functional
Escherichia coli [14] = test: Antibacterial activity tested against Escherichia coli ATCC 8739; format: functional; in short: as §2
Enterococcus faecalis [15] = test: Antibacterial activity tested against Enterococcus faecalis; Range is 0.25-0.5 ug/mL; format: functional
Escherichia coli [16] = test: Antibacterial activity tested against Escherichia coli ISF 432; format: functional; in short: as §2
Escherichia coli [17] = test: Inhibitory activity against gyrase supercoiling activity from Escherichia coli; format: functional
In short: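 Inhibition of DNA gyrase supercoiling activity, by a previously described protocol with slight modifications. IC50 derived by densitometric quantification of the supercoiled DNA peak in an agarose gel.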

Enterobacter cloacae = test: Antibacterial activity tested against Enterobacter cloacae OMNFI 174; format: functional
Klebsiella pneumoniae = test: Antibacterial activity tested against Klebsiella pneumoniae (Klebsiella pneumoniae) ATCC 10031; format: functional; in short: as §2
Shigella = test: Antibacterial activity tested against Shigella enteritidis; format: functional; in short: as §2
Staphylococcus aureus [18] = test: Antibacterial activity tested against Staphylococcus aureus Methicillin-and Ciprofloxacin resistants; Range is 4-32 ug/mL; format: functional
Staphylococcus aureus [19] = test: Antibacterial activity tested against Staphylococcus aureus; Range is 0.06-0.13 ug/mL; format: functional
Streptococcus pneumoniae [20] = test: Antibacterial activity tested against Streptococcus pneumoniae; Range is 0.5-2 ug/mL; format: functional
Enterococcus faecium [21] = test: Antibacterial activity tested against Enterococcus faecium; Range is 1-2 ug/mL; format: functional
Enterococcus faecalis [22] = test: Antibacterial activity tested against Enterococcus faecalis; Range is 0.13-0.5 ug/mL; format: functional
Staphylococcus aureus [23] = test: Antibacterial activity tested against Staphylococcus aureus Methicillin-and Ciprofloxacin resistants; Range is 2-4 ug/mL; format: functional
Streptococcus pneumoniae [24] = test: Antibacterial activity tested against Streptococcus pneumoniae; Range is 1-2 ug/mL; format: functional
Staphylococcus aureus [25] = test: Antibacterial activity tested against Staphylococcus aureus; Range is 0.016-0.13 ug/mL; format: functional

| Compound | Geometric mean (Bacteria) | Geometric mean [1] | MIC (Proteus vulgaris) [µg/mL] | MIC (Providencia stuartii) [µg/mL] | MIC (Pseudomonas aeruginosa) [µg/mL] | MIC (Staphylococcus aureus [3]) [µg/mL] | MIC (Staphylococcus aureus [4]) [µg/mL] | MIC (Enterococcus faecalis [6]) [µg/mL] | MIC [7] [µg/mL] | MIC [8] [µg/mL] | MIC (Escherichia coli [14]) [µg/mL] | MIC (Escherichia coli [16]) [µg/mL] | IC50 (Escherichia coli [17]) [µg/mL] | MIC (Enterobacter cloacae) [µg/mL] | MIC (Klebsiella pneumoniae) [µg/mL] | MIC (Shigella) [µg/mL] | also measured |
| --- | --- | --- | --- | --- | --- | --- | --- | --- | --- | --- | --- | --- | --- | --- | --- | --- | --- |
| O=C(O)c1cn(C2CC2)c2cc(N3CCNCC3)c(F)cc2c1=O [CIPROFLOXACIN] | 0.092 | 0.033 | 0.5 (≈ 1.51 µM) | 0.06 (≈ 0.181 µM) | 0.06 (≈ 0.181 µM) | 0.06 (≈ 0.181 µM) | 0.06 (≈ 0.181 µM) | 0.5 (≈ 1.51 µM) | 0.06 (≈ 0.181 µM) | 0.06 (≈ 0.181 µM) | – | – | – | – | – | – | ED50 (Mus musculus [2]): 7 mg/kg; ED50 (Mus musculus [5]): 0.9 mg/kg; MIC (Enterococcus faecium [9]): 1 µg/mL (≈ 3.02 µM); MIC (Enterococcus faecalis [10]): 0.5 µg/mL (≈ 1.51 µM); MIC (Staphylococcus aureus [11]): 4 µg/mL (≈ 12.1 µM); MIC (Staphylococcus aureus [12]): 0.13 µg/mL (≈ 0.392 µM) |
| Cc1c(N2CCC(O)CC2)c(N)cc2c(=O)c(C(=O)O)cn(C3CC3)c12 | 0.106 | 0.495 | 16 (≈ 44.8 µM) | 1 (≈ 2.8 µM) | 2 (≈ 5.6 µM) | 0.06 (≈ 0.168 µM) | 0.125 (≈ 0.35 µM) | 0.5 (≈ 1.4 µM) | 0.06 (≈ 0.168 µM) | 0.06 (≈ 0.168 µM) | 1 (≈ 2.8 µM) | 0.03 (≈ 0.0839 µM) | 5.74 (≈ 16.1 µM) | 0.5 (≈ 1.4 µM) | 0.03 (≈ 0.0839 µM) | 0.25 (≈ 0.699 µM) | MIC (Enterococcus faecium [13]): 0.25 µg/mL (≈ 0.699 µM); MIC (Enterococcus faecalis [15]): 0.25 µg/mL (≈ 0.699 µM); MIC (Staphylococcus aureus [18]): 4 µg/mL (≈ 11.2 µM); MIC (Staphylococcus aureus [19]): 0.06 µg/mL (≈ 0.168 µM); MIC (Streptococcus pneumoniae [20]): 0.5 µg/mL (≈ 1.4 µM) |
| Cc1c(N2CCCCC2)c(N)cc2c(=O)c(C(=O)O)cn(C3CC3)c12 | 0.123 | 0.225 | 8 (≈ 23.4 µM) | 0.5 (≈ 1.46 µM) | 1 (≈ 2.93 µM) | 0.06 (≈ 0.176 µM) | 0.06 (≈ 0.176 µM) | 0.5 (≈ 1.46 µM) | 0.125 (≈ 0.366 µM) | 0.125 (≈ 0.366 µM) | 0.03 (≈ 0.0879 µM) | 0.03 (≈ 0.0879 µM) | 3.22 (≈ 9.43 µM) | 0.25 (≈ 0.732 µM) | 0.03 (≈ 0.0879 µM) | 0.25 (≈ 0.732 µM) | MIC (Enterococcus faecium [21]): 1 µg/mL (≈ 2.93 µM); MIC (Enterococcus faecalis [22]): 0.5 µg/mL (≈ 1.46 µM); MIC (Staphylococcus aureus [23]): 2 µg/mL (≈ 5.86 µM); MIC (Streptococcus pneumoniae [24]): 1 µg/mL (≈ 2.93 µM); MIC (Staphylococcus aureus [25]): 0.016 µg/mL (≈ 0.0469 µM) |

— ChEMBL document CHEMBL1129660, “Studies on 6-aminoquinolones: synthesis and antibacterial evaluation of 6-amino-8-methylquinolones” (J Med Chem, 1996)
